Drawing on ChEMBL document CHEMBL4043077, “Revisiting Previously Investigated Plants: A Molecular Networking-Based Study of Geissospermum laeve” (J Nat Prod, 2017), this text covers IC50 and Activity for 7 compounds.

Each structure is given as a SMILES string. pIC50: −log10 of the molar value. Activity calls are given as the source filed them. No cut-off for these calls is given here.

The term pIC50 denotes −log10 of the IC50, conventionally taken in molar units.

Assay [1] relates to Leishmania donovani. In words: Antiparasitic activity against Leishmania donovani LV9 […] amastigotes infected in mouse RAW264.7 cells incubated for 48 hrs by Sybr Green I dye based assay. The class given is functional, cell-based. The note with it: LV9, RAW264.7, 48 h. Summed up: (§1)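 Mean ± standard error of three independent in vitro experiments. Reference drugs: miltefosine for L. donovani LV9, tested on axenic amastigotes and on amastigotes inside RAW 264.7 macrophages; paclitaxel for MRC-5, a human fetal lung fibroblast line.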

Assay [2] concerns Leishmania donovani. Briefly: Antiparasitic activity against Leishmania donovani LV9 […] amastigotes infected in mouse RAW264.7 cells assessed induction of parasite cell morphological alteration at 100 uM incubated for 72 hrs by microscopy. The class given is functional, cell-based. Summed up:
(§2)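 RAW 264.7 macrophages infected with L. donovani LV9 amastigotes were incubated with compound for 72 h, then examined under the microscope for morphological alteration of the infected cells.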

Another assay concerns Plasmodium falciparum. In words: Antiparasitic activity against chloroquine-resistant Plasmodium falciparum FcB1/Columbia infected in human erythrocytes assessed as reduction in [3H]-hypoxanthine incorporation incubated for 24 hrs assay by liquid scintillation spectrometry. The class given is functional, cell-based. Summed up:
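In vitro test of purified alkaloids against the FcB1 strain. Values are the mean ± standard error of three independent experiments.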

For assay [3], the system named is Leishmania donovani. Briefly: Antiparasitic activity against Leishmania donovani LV9 axenic amastigotes incubated for 72 hrs by resazurin dye based assay. The class given is functional. The following applies: LV9, 72 h. In a few lines: as §1
In general terms: Alamar Blue is a resazurin reagent that responds to reducing activity.

The next assay deals with MRC5. Briefly: Cytotoxic activity against human MRC5 cells incubated for 72 hrs by resazurin dye based spectrophotometry. The class given is cell-based. The following applies: MRC5, 72 h. Summed up:
as §1

The test system of assay [4] is Leishmania donovani. Briefly: Antiparasitic activity against Leishmania donovani LV9 […] amastigotes infected in mouse RAW264.7 cells assessed induction of parasite cell morphological alteration at 6.25 uM incubated for 72 hrs by microscopy. The class given is functional, cell-based. In a few lines:
as §2

Assay [5] relates to Leishmania donovani. In words: Antiparasitic activity against Leishmania donovani LV9 […] amastigotes infected in mouse RAW264.7 cells assessed induction of parasite cell morphological alteration at 12.5 uM incubated for 72 hrs by microscopy. The class given is functional, cell-based. In a few lines:
as §2

For assay [6], the system named is Leishmania donovani. In words: Antiparasitic activity against Leishmania donovani LV9 […] amastigotes infected in mouse RAW264.7 cells assessed induction of parasite cell morphological alteration at 50 uM incubated for 72 hrs by microscopy. The class given is functional, cell-based. Summed up: as §2

With `CCC1=C(CC(=O)OC)[C@@](O)(c2nccc3c2[nH]c2ccccc23)OC1=O`, the pIC50 in the assay with Leishmania donovani [1] is 4.59; in the assay on Plasmodium falciparum, 4.13; in the assay on Leishmania donovani [3], below 4.00; with MRC5 it was below 4.30. Besides, the result in the assay with Leishmania donovani [2] was inactive.
`CC(=O)O[C@H]1C(=O)[C@@]2(C)[C@H]([C@H](OC(=O)c3ccccc3)[C@]3(O)C[C@H](OC(=O)[C@H](O)[C@@H](NC(=O)c4ccccc4)c4ccccc4)C(C)=C1C3(C)C)[C@]1(OC(C)=O)CO[C@@H]1C[C@@H]2O` [PACLITAXEL] gave a pIC50 in the assay with MRC5 of 9.28.
For the compound `CCC1=C(CC(=O)OC)[C@@](OC)(c2nccc3c2[nH]c2ccccc23)OC1=O`, the pIC50 is 4.22 with Leishmania donovani [1], 4.25 in the assay on Plasmodium falciparum, below 4.00 in the assay on Leishmania donovani [3] and below 4.30 with MRC5. Besides, the result in the assay on Leishmania donovani [2] was inactive.
For `C/C=C1\C[C@H]2[C@@H]([C@@H]3OC[C@H]4[C@H]5C[C@@H]6N(CC[C@@]67c6ccccc6N3[C@@H]47)C[C@H]5CC)[C@@H]3Cc4c([nH]c5ccccc45)[C@H]2N3C1`, the pIC50 was 5.35 in the assay with Leishmania donovani [1], 5.72 in the assay on Plasmodium falciparum, 5.03 with Leishmania donovani [3] and 7.66 in the assay with MRC5. Further, the outcome in the assay on Leishmania donovani [4] was Active.
On to `CCCCCCCCCCCCCCCCOP(=O)([O-])OCC[N+](C)(C)C` [MILTEFOSINE], for which the pIC50 in the assay on Leishmania donovani [1] was 5.28; with Leishmania donovani [3] it was 5.85. In addition, in the assay with Leishmania donovani [5], the result was Active.
With `C/C=C1/C[n+]2ccc3c([nH]c4ccccc43)c2C[C@@H]1[C@@H](C(=O)OC)[C@@H]1OC[C@H]2[C@H]3C[C@@H]4N(CC[C@@]45c4ccccc4N1[C@@H]25)C[C@H]3CC`, the negative-log IC50 (pIC50) in the assay with Leishmania donovani [1] is 4.24; with Plasmodium falciparum, 5.54; in the assay with Leishmania donovani [3], 4.29; in the assay with MRC5, 5.52. In the assay on Leishmania donovani [6], the result was Active.
With `CC[C@@]12CCCN3C(=O)C=C(c4ccccc4NC(=O)CC1)[C@]32O`, the pIC50 with Leishmania donovani [1] is 4.60; in the assay on Plasmodium falciparum, below 4.00; in the assay with Leishmania donovani [3] it was below 4.00; with MRC5 it was below 4.30. The result in the assay on Leishmania donovani [2] was inactive.
